Kir21 inh – blocks the mouse Kir2.1 inward-rectifier potassium channel; HEK293-Kir2.1, FluxOR thallium flux fluorescence; active compounds read low; B-score at 10 µM; actives 0.85% (n = 310,000); AID 1672;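 active means fluorescence ratio B-score at or below minus 3 SD of library scores, with starting-brightness B-score within 2 SD, cut at about -4.2 in these data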;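 further: channel flux triggered by added potassium and thallium sulfate stimulus; B-score of peak minus minimum fluorescence over baseline after thallium stimulus; more negative B-score means stronger Kir2.1 block with less thallium influx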
Target sequence (P35561 whole entry, looked up): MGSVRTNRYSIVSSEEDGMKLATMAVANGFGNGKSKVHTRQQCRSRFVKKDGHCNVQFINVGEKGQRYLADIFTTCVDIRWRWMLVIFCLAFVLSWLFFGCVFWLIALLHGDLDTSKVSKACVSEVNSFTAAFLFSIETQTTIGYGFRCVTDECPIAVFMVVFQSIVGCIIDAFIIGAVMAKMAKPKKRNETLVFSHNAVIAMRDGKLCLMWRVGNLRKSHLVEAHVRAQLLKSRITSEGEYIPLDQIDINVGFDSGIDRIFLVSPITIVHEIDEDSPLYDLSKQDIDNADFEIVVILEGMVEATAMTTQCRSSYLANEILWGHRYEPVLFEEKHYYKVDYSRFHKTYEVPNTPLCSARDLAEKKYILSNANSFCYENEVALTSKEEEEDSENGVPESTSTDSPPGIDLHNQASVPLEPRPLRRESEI
TRPC6 inhibitor – inhibitors of mouse TRPC6 channel; AID 2553; HEK293-TRPC6, membrane potential dye, ACh-evoked depolarization; active compounds read low; actives 1.1% (n = 310,000); B-score at 10 µM;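 active means B-score under library mean minus 3 SD, initial fluorescence not abnormally high, positive integrated signal ratio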;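 further: B-score derived from integrated fluorescence ratio over the kinetic read; more negative B-score means stronger inhibition of depolarization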
TRPC4 act – TRPC4 (mouse) channel activation; actives 0.49% (n = 310,000); Q9QUQ5; B-score at 10 µM; AID 2237; HEK293 TRPC4beta/mu-opioid, Fluo4 calcium fluorescence; active compounds read high;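 active means B-score above 5 SD of library B-scores, and initial fluorescence ratio not above library mean plus 5 SD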;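 further: positive B-score marks a calcium rise read as TRPC4 activation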
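Material: TRPC4beta and mu-opioid receptor HEK293 stable cells | Incubation: 45 min room-temperature Fluo4 loading, 110 s read | Detection: Kinetic Fluo4 calcium fluorescence | Measure: Integrated baseline-normalised fluorescence ratio, converted to per-well B score | Benchmarks: Low control buffer alone, high control maximal DAMGO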
TRPC4 inh – inhibitors of mouse TRPC4 channel. Q9QUQ5. HEK293 TRPC4beta/mu-opioid, DAMGO-evoked Fluo4 calcium flux; active compounds read low. B-score at 10 µM. actives 0.39% (n = 300,000). AID 2247;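 active means B-score over 3 SD under the library average, no early fluorescence shift, positive overall ratio signal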
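Assay system: Stable TRPC4beta/mu-opioid receptor HEK293 cells | Reagent: DAMGO in two steps, submaximal then maximal | Compound dosing: Single concentration per test compound | Signal: Fluo4 Ca2+ flux fluorescence | Evaluation: Per-well B score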
TRPC6 act – activates the mouse TRPC6 cation channel; actives 0.13% (n = 310,000); B-score at 10 µM; Q61143; AID 2550; HEK293-TRPC6 membrane potential dye fluorescence; active compounds read high;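 active means B-score of the integrated fluorescence ratio above library mean plus 3 SD, and starting fluorescence ratio within library mean plus 5 SD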;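 further: higher score means more depolarization so channel activation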
TRPC4 PAM – allosterically enhances the mouse TRPC4 cation channel | B-score at 10 µM | actives 0.42% (n = 310,000) | Q9QUQ5 | AID 2227 | HEK293 TRPC4beta/mu-opioid, DAMGO EC20, Fluo-4 Ca2+ flux; active compounds read high;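 active means B-score of calcium response area above 5 SD of library B-scores, with initial fluorescence ratio within 5 SD of library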;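 further: B-score of integrated fluorescence ratio over time as area under calcium response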
* hit, by the source's call; i = inactive. The list is not random: actives were taken first. Their share in the collection is about 2.9%.

SMILES | Kir21 inh | TRPC6 inhibitor | TRPC4 act | TRPC4 inh | TRPC6 act | TRPC4 PAM
COc1ccc(C(=O)NC(=S)NNC(=O)c2ccc(C)cc2)cc1 | 1.7 | i | 189* | i | i | i
O=C(c1cccc(S(=O)(=O)N2CCN(c3ccccc3)CC2)c1)N1CCCCCCC1 | -1.7 | i | i | i | i | i
CN(c1ccccc1)S(=O)(=O)c1ccc(NC(=O)c2nc(S(C)(=O)=O)ncc2Cl)cc1 | -4.5* | i | i | i | i | i
Cc1cc(C)cc(NCc2ccncc2)c1 | 0.71 | i | i | i | i | i
Cc1ccsc1/C=N/Nc1ncc(Cl)cc1Cl | -0.65 | i | i | i | i | 10*
CCN1CCN(c2c(Cl)cccc2NC(=O)c2ccc([N+](=O)[O-])o2)CC1 | -3.1 | -8.7* | i | i | i | i
COc1ccc(C(=O)NNC(=S)NC(=O)c2ccc(Br)o2)cc1OC | 1.4 | i | i | i | i | i
COc1ccc(S(=O)(=O)N(Cc2ccccc2)Cc2nc(-c3ccccc3)no2)cc1 | 0.47 | i | i | i | i | i
CC1CCCCC1NS(=O)(=O)c1ccc(S(=O)(=O)N2CCCC2)cc1 (configuration not stated) | 1.7 | i | i | i | i | 49*
CCOc1ccc(Br)cc1S(=O)(=O)N1CC(C)OC(C)C1 (configuration not stated) | -2.6 | i | i | i | i | i
COCCCNCCCOc1ccc(Cl)cc1C(C)(C)C | -5.1* | i | i | i | i | i
CN(C)CCNC(=O)c1ccc2c(=O)n(Cc3ccc(Cl)cc3)c(=S)[nH]c2c1 | -0.78 | i | i | i | i | i
CCOC(=O)CNC(=O)N1CCCC(C(=O)c2ccccc2SC)C1 (configuration not stated) | 0.03 | i | i | i | i | i
C=CCNCCOc1ccc(C(C)(C)c2ccccc2)cc1 | -12* | i | i | i | i | i
COc1ccc(-c2nc(CN3CCC(C(=O)NC4CCCC4)CC3)c(C)o2)cc1OC | 2.2 | i | 101* | i | i | i
CC(=O)N(C)C(c1ccc(N(C)C)cc1)c1nnnn1-c1c(C)cccc1C (configuration not stated) | -1.1 | i | i | i | i | i
Cc1cccc(N2CCN(CC(=O)Nc3nccs3)CC2)c1C | 0.78 | -5.6* | i | i | 13* | i
COc1ccccc1/C=N/Nc1cc(C)nc2ccc(C)cc12 | -0.62 | i | i | i | i | i
CC1CC(=O)c2c(cc3c(-c4c(O)cc(O)c5c(O)c6c(cc45)OC(C)CC6=O)c(O)cc(O)c3c2O)O1 (configuration not stated) | -2.2 | i | i | i | 43* | i
CS(=O)(=O)Nc1ccc(C2=NN(C(=O)c3ccco3)C(c3ccco3)C2)cc1 (configuration not stated) | -0.48 | i | i | i | i | i
CCC1CCCCN1S(=O)(=O)c1ccc(C(=O)N(CCCN(C)C)c2nc3cc4c(cc3s2)OCO4)cc1 (configuration not stated) | -0.72 | i | 130* | i | i | i
Cc1ccc2nc3c(cc(C(=O)NCCc4ccccc4)c(=N)n3CCN3CCOCC3)c(=O)n2c1 | 0.99 | i | i | i | i | i
CC(C)c1ccc(OCC(O)CNC(C)c2ccccc2)cc1 (configuration not stated) | -6* | i | i | i | i | i
O=C(C(=O)N1CCCCC1)c1c(-c2ccccc2)[nH]c2ccccc12 | -0.04 | i | i | i | i | i
O=C(O)c1ccc(N/N=C/c2ccc(OC(=O)c3cccc(Cl)c3)cc2)cc1 | 3.4 | i | i | i | i | i
SMILES | Kir21 inh | TRPC6 inhibitor | TRPC4 act | TRPC4 inh | TRPC6 act | TRPC4 PAM
CCN1CCN(CCCN(Cc2ccco2)C(=S)Nc2ccc(Cl)cc2)CC1 | -0.11 | i | i | i | i | i
COc1ccccc1NS(=O)(=O)c1ccc(O)c(C(N)=O)c1 | -4.2* | i | i | i | i | i
CCOc1ccc(CC(=O)NNC(=S)NCCc2ccccc2)cc1 | -1.4 | i | i | i | i | i
O=C(CC1CCCCC1)c1c(O)c2ccccc2oc1=O | 1.4 | i | 99* | i | i | i
Cc1ccc(Sc2nc([N+](=O)[O-])nn2C)cc1 | 0.87 | i | i | i | i | i
CCCCc1ccc(NS(=O)(=O)c2cccs2)cc1 | -0.98 | i | i | i | i | i
CC(=O)Nc1cccc(/C(C)=N\NC(=O)c2ccc(Cn3nc([N+](=O)[O-])c(Cl)c3C)o2)c1 | -0.14 | i | i | i | i | i
O=C(NCCCC(NC(=O)OCc1ccccc1)C(=O)O)OCc1ccccc1 (configuration not stated) | 0.52 | i | i | i | i | i
O=S(=O)(c1ccccc1Cl)N1CCC(Cc2ccccc2)CC1 | -0.25 | i | i | i | i | 20*
O=c1[nH]c2ccccc2nc1C(Nc1ccccc1)c1ccccc1 (configuration not stated) | 1.3 | i | i | i | i | i
COc1ccccc1CCc1nnc(CCC(=O)NCCCOc2cccnc2)o1 | 1.5 | i | i | -6* | i | i
Cc1sc(NC(=O)CN2CCN(c3ccccn3)CC2)c(C#N)c1C | -4.5* | i | i | i | i | i
CCc1ccc(CN(C)CC(O)COc2cccc3ccccc23)cc1 (configuration not stated) | -16* | i | i | i | i | i
Cc1ccc(C(C)C)c(OCC(O)CN(C)Cc2ccccc2)c1 (configuration not stated) | -9.7* | i | i | i | i | i
C/C(=N\NC(N)=S)C1C2C3CC4C5CC(C42)C1C53 (configuration not stated) | -6* | i | i | i | i | i
COc1ccc(/C=N/Nc2cc(C)nc(-n3nc(C)cc3C)n2)cc1 | -2.6 | i | i | i | i | 19*
COc1ccc(C(=O)Nc2ccccc2C(=O)NCCN2CCOCC2)cc1OC | 0.42 | i | i | i | i | i
